Beta2AR agonist = beta2AR agonists driving receptor internalization, primary screen, cell-based, FAP fluorogen, flow cytometry. Beta-2 adrenergic receptor (Homo sapiens), P07550. Am2.2-beta2AR cells. response, % (test concentration not listed). 0.43% of 340,000 active. AID 504454, 2011;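 active = response above a set limit, near 3 SD of response in nonfluorescent compounds, cut at about 42% in these data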
Target sequence (P07550 whole entry, looked up): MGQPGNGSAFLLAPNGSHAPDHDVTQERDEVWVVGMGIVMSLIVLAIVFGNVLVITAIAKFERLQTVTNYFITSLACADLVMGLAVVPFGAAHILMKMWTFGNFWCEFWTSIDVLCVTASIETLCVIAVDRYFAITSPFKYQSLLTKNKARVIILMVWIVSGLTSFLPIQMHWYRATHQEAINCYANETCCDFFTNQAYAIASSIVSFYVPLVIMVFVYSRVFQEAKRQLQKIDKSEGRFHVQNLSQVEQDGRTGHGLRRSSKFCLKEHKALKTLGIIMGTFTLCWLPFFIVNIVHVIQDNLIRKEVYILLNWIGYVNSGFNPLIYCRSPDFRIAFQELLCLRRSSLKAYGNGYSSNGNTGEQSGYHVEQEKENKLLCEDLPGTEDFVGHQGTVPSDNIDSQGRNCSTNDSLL
XBP1 UPR activ = activators of adaptive XBP1 UPR arm, primary screen, cell-based, CHO-XBP1 luciferase reporter, luminescence, uHTS; IRE1-XBP1 UPR activation; percent of tunicamycin response, DMSO as zero; 0.33% of 330,000 active; AID 463104, 2010; activation, % at 20 µM;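 active = versus positive control, 20 µM dose yields 30% or more activation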;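 also: 100% = tunicamycin at 10 µg/mL and 0% = DMSO only wells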
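incubation = overnight seeding at 37 °C, 6 h compound treatment at 37 °C | assay system = CHO-XBP1 cells stably carrying IRE1-XBP1-driven luciferase reporter | input = 1000 cells per well | detection = luciferase luminescence | dosing = single point, 20 µM final compound, 1% DMSO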
CHOP UPR activ = activators of apoptotic CHOP UPR arm, primary screen, cell-based, CHO-CHOP luciferase reporter, luminescence, uHTS | activation, % at 10 µM | UPR activation; percent of tunicamycin response over DMSO baseline | 0.34% of 330,000 active;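 active = at 10 µM dose, activation of 40% or more, normalized to positive control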;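 also: 100% = tunicamycin at 10 µg/mL and 0% = DMSO alone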
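Evaluation: % reporter activation, DMSO baseline versus tunicamycin full activation; System: CHO-CHOP luciferase reporter cell line; Input: 500 cells/well; Incubation: 6 h compound treatment, 37 °C; Measured by: Steady-Glo luciferase luminescence; Dosing: one dose, 10 µM in 0.5% DMSO; Buffer or medium: F12 medium, 10% FBS; Benchmarks: positive tunicamycin 10 µg/mL, negative DMSO alone.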
Mdm2 MdmX PPI = inhibitors of human Mdm2-MdmX association, primary screen, cell-based, luminescence, split luciferase, SaOS-2, uHTS. Protein Mdm4 (Homo sapiens) + E3 ubiquitin-protein ligase Mdm2 (Homo sapiens), …. SaOS-2 split-luciferase Mdm2/MdmX complementation. inhibition, % at 8 µM. 3% of 330,000 active. AID 485346, 2010;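 active = inhibition of at least 50% at 8 µM in the primary screen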
Dynein cargo inh = inhibitors of GR-EGFP nuclear translocation, primary screen, dynein cargo transport inhibitor project, imaging, high-content, 3617.4 mouse cells. test concentration mostly 20 µM; stimulated with dexamethasone, 1 µM; stronger effect = lower value. z-score, hits read low. 0.47% of 220,000 active. AID 1381, 2008;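 active = plate z-score of nuclear minus cytoplasmic receptor signal below a set negative limit, without overly bright fluorescence or cell loss, cut at about -3.5 in these data, passing the limit was not always enough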;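 also: z-score of nuclear minus cytoplasmic ring GR-EGFP intensity difference per well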
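Also added – dexamethasone, 1.0 µM final · Buffer or medium – tet-free, stripped-serum medium · Schedule – induction 48 h, compound 1 h, agonist 30 min · Detection – formaldehyde fixation, Hoechst nuclear stain, 10x automated fluorescence imaging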
MDM2 E3 inh = MDM2-luciferase reporter signal enhancers, primary screen, MDM2 E3 ligase inhibitor project, cell-based, luminescence, 1536-well | signal enhancement, % at 5 µM | E3 ubiquitin-protein ligase Mdm2 (Homo sapiens), Q00987 | cell-based MDM2 ubiquitination luciferase reporter, 2 h; 0 = plate control, 100 = twice control, blank-subtracted | 0.11% of 210,000 active;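 active = signal enhancement of 30% or more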;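 also: luminescence tracks abundance of the self-degrading MDM2-luciferase fusion protein; higher signal means inhibition of MDM2 E3 ligase activity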
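Test system: mammalian cells stably expressing self-ubiquitinating, self-degrading MDM2 E3–luciferase fusion; Amount: 2000 cells in each well; Medium: DMEM; Schedule: 4 h settle plus 2 h compound, 37 °C; Technique: SteadyLite luciferase luminescence after 15 min room-temperature reagent incubation; Benchmarks: plate control and blank wells.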
UPR CHOP confirm = activators of apoptotic CHOP UPR arm, confirmation, cell-based, CHO-CHOP luciferase reporter, single concentration; shares compounds with CHOP UPR activ; CHO-CHOP cells, CHOP-luciferase reporter luminescence; percent of tunicamycin response, DMSO as zero; activation, % at 10 µM; 64% of 1,000 active; in the data active = activation above about 33%;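 also: 0% = DMSO wells and 100% = tunicamycin 10 µg/mL wells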
UPR XBP1 confirm = IRE1-XBP1 UPR arm activators, confirmation, cell-based, CHO-XBP1 luciferase reporter, luminescence, single concentration | 63% of 1,000 active | activation, % at 20 µM | AID 485299, 2010 | shares compounds with XBP1 UPR activ;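 active = reporter signal at least 30% of the positive control's activation in two or more of four replicate wells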;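 also: plate controls were DMSO negative control for no effect and tunicamycin 10 µg/mL positive control for full effect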
Mdm2-MdmX conf = Mdm2-MdmX complex disruptors, retested hits, confirmation, luminescence, single concentration; AID 489028, 2010; 55% of 10,000 active; Mdm2-MdmX binding, luminescent assay; inhibition, % at 8 µM; shares compounds with Mdm2 MdmX PPI; in the data active = inhibition above about 40%
FLuc counter = full-length luciferase signal inhibition, confirmation, counter-screen for Mdm2/MdmX interaction inhibitor project, cell-based, single concentration, SaOS-2; shares compounds with Mdm2 MdmX PPI; SaOS-2 full-length luciferase counterscreen, luminescence; inhibition, % at 8 µM; 77% of 6,200 active; AID 504607, 2011;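 active = mean inhibition at 8 µM reaching about 37%, which flags the compound as non-specific, limit read from the data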;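 also: p53-null SaOS-2 cells with luciferase driven by a doxycycline-inducible promoter; compound on cells about two nights before reading with doxycycline added after day one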
* = called active by the depositor; . = no result shown. A selection: hits, their analogues and other compounds. The true share with any hit is near 3.7%.

SMILES | Beta2AR agonist | XBP1 UPR activ | CHOP UPR activ | Mdm2 MdmX PPI | Dynein cargo inh | MDM2 E3 inh | UPR CHOP confirm | Mdm2-MdmX conf | FLuc counter | others
CCOC(=O)c1sc(N(Cc2ccccc2)C(=O)CCl)nc1C | 18 | 20 | 49* | 65* | . | . | 219* | 11 | .
CC12CC(c3ccccc3O1)N(C(=O)c1ccco1)C(=O)N2c1ccccc1 (stereo unspecified) | -7 | -5 | -2 | 7 | -0.34 | -13 | . | . | .
c1ccc(Oc2nc(-c3ccccn3)nc3ccccc23)cc1 | -10 | 15 | 41* | 33 | -0.73 | -8 | 9 | . | .
CN(Cc1ccccc1)C(=O)CSc1cc(=O)n(C)c2ccccc12 | -12 | 2 | 6 | 35 | -0.22 | -4 | . | . | .
Cc1c(C(=O)OCC2CCCO2)[nH]c2c1C(=O)CC(c1ccco1)C2 (stereo unspecified) | 22 | 2 | -2 | 38 | 0.94 | -5 | . | . | .
Cc1cc(NC(=O)c2cc(-c3ccccn3)nc3ccc(Br)cc23)no1 | 16 | 34* | 58* | 66* | . | . | 61* | 23 | . | UPR XBP1 confirm=33*
Cc1ccc(O)c(C(=O)CC(=O)c2ccc(Cl)cc2)c1 | 15 | . | . | . | . | . | . | . | .
Cc1ccc2[nH]cc(C(=O)CCl)c2c1 | 21 | -6 | 348* | 82* | -3 | . | 189* | 67* | 58*
COc1ccc(/C=C2\CN(Cc3ccccc3)C/C(=C\c3ccc(OC)c(O)c3)C2=O)cc1O | 33 | -8 | 51* | 98* | . | . | 43* | 100* | 51*
Cc1ccc(C(=O)c2c(C)oc3c2C(=O)C(=O)c2ccccc2-3)cc1 | 47* | -7 | 64* | 97* | -1.8 | -5 | 0 | 99* | 42*
CCCOc1ccc(N2C(=O)CC(N(O)c3ccccc3)C2=O)cc1 (stereo unspecified) | 5 | 5 | 192* | -35 | 0.1 | -12 | 170* | . | .
Clc1ccc(-c2ccc(/C=N/Nc3nncc(-c4ccccc4)n3)o2)cc1 | 16 | 76* | 42* | 50* | -0.15 | 2 | 44* | 27 | . | UPR XBP1 confirm=145*
COc1cccc(/C=N/NC(=O)c2c(C)nc3ccc(Br)cn23)c1 | -3 | 5 | 1 | 11 | -1.9 | -7 | . | . | .
Cc1ccc2oc(Nc3nc(-c4ccccc4)cc(=O)[nH]3)nc2c1 | . | 28 | 364* | 97* | -0.85 | 1 | 423* | 21 | .
Cn1c(=NC(=O)CCl)sc2ccccc21 | -1 | -2 | 41* | 98* | -0.96 | -8 | 23 | 97* | 29
Cc1ccc(C)c(NC(=S)N2CCC(NC(=O)c3ccccc3)CC2)c1 | 2 | -2 | 0 | 25 | . | . | . | . | .
CCOc1cc(/C=N/Nc2cc(C)nc(-n3nc(C)cc3C)n2)ccc1O | 10 | 48* | 86* | 73* | -0.76 | -11 | 63* | 40 | 23 | UPR XBP1 confirm=27
CCCCN(C)CCNC(=O)C1CCN(S(=O)(=O)c2cccc3nsnc23)CC1 | -2 | -3 | -3 | -18 | . | . | . | . | .
CCOC(=O)C1=C(CCl)NC(=O)NC1c1ccc2c(c1)OCO2 (stereo unspecified) | 0 | -5 | 44* | 59* | . | . | 37* | 27 | .
C/C(=N\NC(=O)c1cc(-c2cccs2)nc2ccccc12)c1ccccn1 | -11 | 6 | 248* | 80* | 0.82 | -5 | 198* | 75* | 28
CCOC(OCC)c1cn(Cc2ccc3c(c2)C(=O)c2ccccc2C3=O)nn1 | . | -1 | -1 | -7 | . | . | . | . | .
Clc1ccc(-c2ccccc2)nn1 | 2 | -1 | 0 | 4 | -0.57 | -13 | . | . | .
Cn1c(N)c(C(=O)COC(=O)c2ccccc2C(=O)c2ccccc2)c(=O)n(C)c1=O | 5 | 3 | 0 | -1 | . | . | . | . | .
O=[N+]([O-])c1ccc(-c2ccc(/C=N/Nc3nc(NCc4ccccc4)nc(N4CCOCC4)n3)o2)cc1 | -46 | 47* | 34 | 100* | -1.4 | -14 | . | 90* | 54* | UPR XBP1 confirm=25
Cc1ccc(C(C)C)c(OCc2ccc(C(=O)N/N=C/c3ccc(O)c(O)c3)cc2)c1 | 12 | 86* | 102* | 53* | -0.41 | -9 | 57* | 31 | . | UPR XBP1 confirm=54*
SMILES | Beta2AR agonist | XBP1 UPR activ | CHOP UPR activ | Mdm2 MdmX PPI | Dynein cargo inh | MDM2 E3 inh | UPR CHOP confirm | Mdm2-MdmX conf | FLuc counter | others
C=C1CCN(Cc2ccccc2)S(=O)(=O)c2ccccc21 | 6 | -1 | 0 | 12 | -0.36 | -9 | . | . | .
Cc1ccc(/C=C/C(=O)c2ccc([N+](=O)[O-])o2)cc1 | . | -4 | 189* | 100* | . | . | 135* | 97* | 58*
Cc1c(/C=N/Nc2nc3ccccc3[nH]2)c2ccccc2n1C | 12 | 2 | 320* | 93* | -0.31 | 1 | -1 | 48* | 71*
CCOC(=O)c1sc(NC(=S)NC(=O)c2ccccc2)c(C(=O)OCC)c1C | -2 | 51* | 51* | 85* | 0.25 | -9 | 98* | 26 | . | UPR XBP1 confirm=114*
Cc1ccc(CN=c2c([N+](=O)[O-])nn(-c3ccc4c(c3)OCCO4)n2O)cc1 | -11 | 1 | 3 | -148 | -0.25 | -10 | . | . | .
CC1=NOC(=O)/C1=C\c1ccc(-c2cccc(Cl)c2)o1 | 101* | 7 | 115* | 96* | -0.42 | -19 | 190* | 15 | .

Compound activity as filed in PubChem BioAssay.
